One series relates to Salmon testes DNA. Put plainly: Binding affinity to wild type salmon sperm DNA assessed as change in melting temperature at 10 uM. The series is classed as nucleic-acid assay. The following applies: Salmonidae.
Series [1] can be described thus: Selectivity index, ratio of CC50 for cytotoxicity against HEK293 cells to MIC50 for antimycobacterial activity against GFP labelled Mycobacterium tuberculosis H37Rv. The series is classed as toxicity, cell-based. Conditions: human, read-out: Selectivity Index.
Series [2] in a line: Lipophilicity of the compound assessed as retention time by HPLC method. The series is classed as physicochemical. The procedure, abridged:
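Reverse-phase C18 HPLC with water and acetonitrile, each containing 0.1% TFA. Gradient runs from 100% water to 100% acetonitrile over 1 h; lipophilicity reported as retention time in minutes.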

Another series relates to Candida albicans. The series can be described thus: Antifungal activity against Candida albicans ATCC 90028 after 24 hrs by resazurin dye-based two-fold serial dilution assay. The series is classed as functional. Conditions: ATCC 90028, 24 h. On the technique in general: The colour change of resazurin is a common sign of viable cells or microbes.
In series [3] the test system is Trypanosoma brucei brucei. Put plainly: Antiparasitic activity against Trypanosoma brucei brucei Lister 427 after 48 hrs by Alamar blue assay. The series is classed as functional, organism-based. The following applies: Lister 427, 48 h. The procedure, abridged: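 Bloodstream-form Lister 427 in HMI-9 with 10% heat-inactivated FBS, counted by haemocytometer and seeded at 2 × 10⁴ cells/mL over serial compound dilutions. After 48 h at 37 °C, 5% CO₂, resazurin (0.49 mM solution in PBS) added for a further 24 h. Fluorescence ex 544/em 590 nm; EC50 from curve fit. Duplicates, at least three independent occasions.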

A further series concerns Cryptococcus neoformans. Put plainly: Antifungal activity against Cryptococcus neoformans ATCC 208821 after 24 hrs by resazurin dye-based two-fold serial dilution assay. The series is classed as functional.
For another series, the system named is Staphylococcus aureus. Put plainly: Antibacterial activity against methicillin-resistant Staphylococcus aureus ATCC 43300 after 18 hrs by two-fold serial dilution assay. The series is classed as functional. Conditions: ATCC 43300, 18 h. The procedure, abridged: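 MRSA ATCC 43300 grown overnight in cation-adjusted Mueller Hinton broth at 37 °C, diluted 40-fold, grown 1.5–3 h to mid-log. Inoculated at 5 × 10⁵ CFU/mL into two-fold compound dilutions (final 32–0.25 range). Incubated 18 h at 37 °C without shaking; OD600 read. Inhibition normalised to media-only and untreated-bacteria controls. MIC taken as lowest concentration giving ≥80% inhibition; duplicates (n = 2).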

For series [4], the system named is Mycobacterium tuberculosis. Put plainly: Antimycobacterial activity against GFP labelled Mycobacterium tuberculosis H37Rv up to 14 days by fluorescence assay. The series is classed as functional. The following applies: 336 h. The procedure, abridged: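 GFP-labelled Mtb H37Rv at 1 × 10^5 CFU/well in 7H9 broth with 10% OADC and 25 kanamycin. Two-fold compound dilutions were tested. Incubated at 37 °C without shaking.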

The subject of a further series is Trypanosoma congolense. The series can be described thus: Antiparasitic activity against Trypanosoma congolense IL3000 after 69 hrs by Alamar blue assay. The series is classed as functional, organism-based. The following applies: IL3000, 69 h. The procedure, abridged: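 Bloodstream-form IL3000 counted electronically and seeded at 1.25 × 10⁵ trypanosomes/ml into threefold serial compound dilutions. Kept 69 h at 34 °C, 5% CO₂, then resazurin (12.5 mg per 100 mL PBS) added for 3 h. Fluorescence ex 536/em 588 nm gives EC50. Three separate assay runs.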

Series [5] can be described thus: Cytotoxicity against HEK293 cells reduction in cell viability after 20 hrs by resazurin dye based fluorescence assay. The following applies: human. The procedure, abridged: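 HEK-293 cells at 4000 per well in DMEM with 10% FBS, exposed to two-fold dilutions from 32 to 0.25 (final) for 20 h at 37 °C, 5% CO₂. Resazurin added (100 final) for 3 h more; fluorescence ex 560/em 590 nm. CC50 is the concentration giving 50% cytotoxicity. Duplicates.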

SMILES strings stand for the structures. In brackets after ≈: the same amount, converted by molar mass. A value given as a limit tells only on which side of the number the result lay.

What is called ΔTm is the shift of the melting midpoint relative to a reference. For orientation: MIC80 means an inhibitory concentration at the 80% level, which refers to growth in some studies and to a panel of isolates in others. A higher MIC80 goes with weaker potency. As a reminder, the EC50 is the concentration at which the effect is half-maximal. Higher therefore signals a need for much substance. Broadly, the MIC99 is an inhibitory concentration at the 99% level, which refers to growth in some studies and to a panel of isolates in others. A lower MIC99 goes with higher susceptibility. The CC50 is the concentration that lowers cell viability or growth by half. Read a low CC50 as harm at low concentration.

Take `CC(C)CCc1sc(NC(=O)c2cc(NC(=O)c3cc(NC(=N)c4cccc(F)c4)cn3C)cn2C)nc1C(=O)NCCCN(C)C`: the ΔTm in the series on Salmon testes DNA was 4 °C. The selectivity ratio in series [1] came out at 25. Further, the Retention_time in [2] came out at 26.2 min. The MIC80 against Candida albicans is greater than 32 µg/mL; in the series on Staphylococcus aureus, 8 µg/mL (≈ 12.1 µM). Besides, the results for the EC50 (in [3]; with Trypanosoma congolense) were 18 µM and 5.5 µM, respectively. Besides, the MIC70 with Cryptococcus neoformans came out at 8 µg/mL (≈ 12.1 µM). Besides, the MIC99 in [4] worked out at 3.1 µg/mL (≈ 4.67 µM). For the same compound, it took 18 µg/mL (≈ 27.1 µM) to reach half-maximal cytotoxicity in [5] (CC50 at 20 h).

In the case of `CC(C)CCc1sc(NC(=O)c2cc(NC(=O)c3cc(NC(=N)c4ccc(F)cc4)cn3C)cn2C)nc1C(=O)NCCCN(C)C`, the ΔTm in the series on Salmon testes DNA came to 9 °C. Besides, in series [1], the selectivity ratio worked out at 25. In addition, the Retention_time in [2] stood at 26.2 min. In addition, the MIC80 against Candida albicans was greater than 32 µg/mL; against Staphylococcus aureus, 8 µg/mL (≈ 12.1 µM). In addition, the EC50 is 18 µM in [3] and 10 µM in the series with Trypanosoma congolense. Moreover, the MIC70 in the series with Cryptococcus neoformans was determined as 4 µg/mL (≈ 6.03 µM). The compound also displayed an MIC99 in [4] of 3.1 µg/mL (≈ 4.67 µM). For the same compound, the CC50 at 20 h in [5] was determined as 18 µg/mL (≈ 27.1 µM).

Source of the values: ChEMBL document CHEMBL4138115, “An evaluation of Minor Groove Binders as anti-fungal and anti-mycobacterial therapeutics” (Eur J Med Chem, 2017).
